Measurements as given in ChEMBL document CHEMBL3045285, “Synthesis and insecticidal activities of novel anthranilic diamides containing modified N-pyridylpyrazoles” (2010).
Converted amounts (≈) assume the structure as drawn.

Key:
Assay type in all cases: functional
Plutella xylostella [1] = test: Insecticidal activity against second-instar larval stage of Plutella xylostella (diamondback moth) in cabbage leaves assessed as mortality at 10 mg/l at 25 +/-1 degC treated for 3 secs before larva infestation measured after 2 days by leaf-dip method; details: 48 h
Summary of the method: (§1)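 Greenhouse-reared diamondback moth larvae tested by leaf-dip method at 25 ± 1 °C. Test solution made at 200 mg/L, then diluted with distilled water to working concentrations. Mortality scored dead/alive, corrected with Abbott's formula and expressed on a 0–100 scale.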

Mythimna separata [2] = test: Insecticidal activity against fourth-instar larval stage of Mythimna separata (Oriental armyworm) in compound pretreated Zea mays L. Tangyu 10 leaves assessed as mortality at 50 mg/l at 25 +/-1 degC after 2 days
Summary of the method: (§2)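 Greenhouse-reared fourth-instar oriental armyworm larvae. Corn (Tangyu 10) leaves laid on moist filter paper in Petri dishes, sprayed with test solution (200 mg/L solution diluted in distilled water), then air-dried. Ten larvae per dish. Held at 25 ± 1 °C; mortality scored dead/alive 2 days post-treatment. Triplicate treatments, Abbott-corrected, 0–100 scale.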

Plutella xylostella [3] = test: Insecticidal activity against second-instar larval stage of Plutella xylostella (diamondback moth) in cabbage leaves assessed as mortality at 2.5 mg/l at 25 +/-1 degC treated for 3 secs before larva infestation measured after 2 days by leaf-dip method; details: 48 h; summary of the method: as §1
Plutella xylostella [4] = test: Insecticidal activity against second-instar larval stage of Plutella xylostella (diamondback moth) in cabbage leaves assessed as mortality at 1 mg/l at 25 +/-1 degC treated for 3 secs before larva infestation measured after 2 days by leaf-dip method; details: 48 h; summary of the method: as §1
Mythimna separata [5] = test: Insecticidal activity against fourth-instar larval stage of Mythimna separata (Oriental armyworm) in compound pretreated Zea mays L. Tangyu 10 leaves assessed as mortality at 200 mg/l at 25 +/-1 degC after 2 days; summary of the method: as §2
Mythimna separata [6] = test: Insecticidal activity against fourth-instar larval stage of Mythimna separata (Oriental armyworm) in compound pretreated Zea mays L. Tangyu 10 leaves assessed as mortality at 100 mg/l at 25 +/-1 degC after 2 days; summary of the method: as §2
Mythimna separata [7] = test: Insecticidal activity against fourth-instar larval stage of Mythimna separata (Oriental armyworm) in compound pretreated Zea mays L. Tangyu 10 leaves assessed as mortality at 20 mg/l at 25 +/-1 degC after 2 days; summary of the method: as §2
Mythimna separata [8] = test: Insecticidal activity against fourth-instar larval stage of Mythimna separata (Oriental armyworm) in compound pretreated Zea mays L. Tangyu 10 leaves assessed as mortality at 10 mg/l at 25 +/-1 degC after 2 days; summary of the method: as §2
Plutella xylostella [9] = test: Insecticidal activity against second-instar larval stage of Plutella xylostella (diamondback moth) in cabbage leaves assessed as mortality at 5 mg/l at 25 +/-1 degC treated for 3 secs before larva infestation measured after 2 days by leaf-dip method; details: 48 h; summary of the method: as §1
Plutella xylostella [10] = test: Insecticidal activity against second-instar larval stage of Plutella xylostella (diamondback moth) in cabbage leaves assessed as mortality at 20 mg/l at 25 +/-1 degC treated for 3 secs before larva infestation measured after 2 days by leaf-dip method; details: 48 h; summary of the method: as §1
Plutella xylostella [11] = test: Insecticidal activity against second-instar larval stage of Plutella xylostella (diamondback moth) in cabbage leaves assessed as mortality at 0.25 mg/l at 25 +/-1 degC treated for 3 secs before larva infestation measured after 2 days by leaf-dip method; details: 48 h; summary of the method: as §1
Plutella xylostella [12] = test: Insecticidal activity against second-instar larval stage of Plutella xylostella (diamondback moth) in cabbage leaves assessed as mortality at 0.5 mg/l at 25 +/-1 degC treated for 3 secs before larva infestation measured after 2 days by leaf-dip method; details: 48 h; summary of the method: as §1
Mythimna separata [13] = test: Insecticidal activity against fourth-instar larval stage of Mythimna separata (Oriental armyworm) in compound pretreated Zea mays L. Tangyu 10 leaves assessed as mortality at 5 mg/l at 25 +/-1 degC after 2 days; summary of the method: as §2
Plutella xylostella [14] = test: Insecticidal activity against second-instar larval stage of Plutella xylostella (diamondback moth) in cabbage leaves assessed as mortality at 0.125 mg/l at 25 +/-1 degC treated for 3 secs before larva infestation measured after 2 days by leaf-dip method; details: 48 h; summary of the method: as §1
Mythimna separata [15] = test: Insecticidal activity against fourth-instar larval stage of Mythimna separata (Oriental armyworm) in compound pretreated Zea mays L. Tangyu 10 leaves assessed as mortality at 2.5 mg/l at 25 +/-1 degC after 2 days; summary of the method: as §2
Plutella xylostella [16] = test: Insecticidal activity against second-instar larval stage of Plutella xylostella (diamondback moth) in cabbage leaves assessed as mortality at 25 +/-1 degC treated for 3 secs before larva infestation measured after 2 days by leaf-dip method; details: 48 h; summary of the method: as §1

## CC(=O)OCc1cc(C(=O)Nc2c(C)cc(Cl)cc2C(=O)NC(C)C)n(-c2ncccc2Cl)n1
Plutella xylostella [1]
  mortality at 10 µg/mL: 100%
Mythimna separata [2]
  mortality at 50 µg/mL: 100%
Plutella xylostella [3]
  mortality at 2.5 µg/mL: 60%
Plutella xylostella [4]
  mortality at 1 µg/mL: 0%
Mythimna separata [5]
  mortality at 200 µg/mL: 100%
Mythimna separata [6]
  mortality at 100 µg/mL: 100%
Mythimna separata [7]
  mortality at 20 µg/mL: 100%
Mythimna separata [8]
  mortality at 10 µg/mL: 20%
Plutella xylostella [9]
  mortality at 5 µg/mL: 95%
Plutella xylostella [10]
  mortality at 20 µg/mL: 100%

## CNC(=O)c1cc(Cl)cc(C)c1NC(=O)c1cc(CNC(=O)C(F)(F)F)nn1-c1ncccc1Cl
Plutella xylostella [11]
  mortality at 0.25 µg/mL: 0%
Plutella xylostella [1]
  mortality at 10 µg/mL: 100%
Plutella xylostella [12]
  mortality at 0.5 µg/mL: 40%
Mythimna separata [2]
  mortality at 50 µg/mL: 100%
Plutella xylostella [3]
  mortality at 2.5 µg/mL: 100%
Plutella xylostella [4]
  mortality at 1 µg/mL: 80%
Mythimna separata [13]
  mortality at 5 µg/mL: 40%
Mythimna separata [5]
  mortality at 200 µg/mL: 100%
Mythimna separata [6]
  mortality at 100 µg/mL: 100%
Mythimna separata [7]
  mortality at 20 µg/mL: 100%
Mythimna separata [8]
  mortality at 10 µg/mL: 100%
Plutella xylostella [9]
  mortality at 5 µg/mL: 100%
Plutella xylostella [10]
  mortality at 20 µg/mL: 100%

## CNC(=O)c1cc(Cl)cc(C)c1NC(=O)c1cc(CN=[N+]=[N-])nn1-c1ncccc1Cl
Plutella xylostella [11]
  mortality at 0.25 µg/mL: 75%
Plutella xylostella [14]
  mortality at 0.125 µg/mL: 45%
Plutella xylostella [1]
  mortality at 10 µg/mL: 100%
Plutella xylostella [12]
  mortality at 0.5 µg/mL: 100%
Mythimna separata [2]
  mortality at 50 µg/mL: 100%
Plutella xylostella [3]
  mortality at 2.5 µg/mL: 100%
Plutella xylostella [4]
  mortality at 1 µg/mL: 100%
Mythimna separata [15]
  mortality at 2.5 µg/mL: 40%
Mythimna separata [13]
  mortality at 5 µg/mL: 100%
Mythimna separata [5]
  mortality at 200 µg/mL: 100%
Mythimna separata [6]
  mortality at 100 µg/mL: 100%
Mythimna separata [7]
  mortality at 20 µg/mL: 100%
Mythimna separata [8]
  mortality at 10 µg/mL: 100%
Plutella xylostella [9]
  mortality at 5 µg/mL: 100%
Plutella xylostella [10]
  mortality at 20 µg/mL: 100%

## CC(=O)OCc1cc(C(=O)Nc2c(C)cccc2C(=O)NC(C)C)n(-c2ncccc2Cl)n1
Plutella xylostella [1]
  mortality at 10 µg/mL: 60%
Mythimna separata [2]
  mortality at 50 µg/mL: 100%
Mythimna separata [5]
  mortality at 200 µg/mL: 100%
Mythimna separata [6]
  mortality at 100 µg/mL: 100%
Mythimna separata [7]
  mortality at 20 µg/mL: 100%
Mythimna separata [8]
  mortality at 10 µg/mL: 0%
Plutella xylostella [9]
  mortality at 5 µg/mL: 0%
Plutella xylostella [10]
  mortality at 20 µg/mL: 100%

## CC(=O)OCc1cc(C(=O)Nc2c(C)cc(Cl)cc2C(=O)NC2CC2)n(-c2ncccc2Cl)n1
Plutella xylostella [11]
  mortality at 0.25 µg/mL: 0%
Plutella xylostella [1]
  mortality at 10 µg/mL: 100%
Plutella xylostella [12]
  mortality at 0.5 µg/mL: 40%
Mythimna separata [2]
  mortality at 50 µg/mL: 100%
Plutella xylostella [3]
  mortality at 2.5 µg/mL: 90%
Plutella xylostella [4]
  mortality at 1 µg/mL: 60%
Mythimna separata [5]
  mortality at 200 µg/mL: 100%
Mythimna separata [6]
  mortality at 100 µg/mL: 100%
Mythimna separata [7]
  mortality at 20 µg/mL: 100%
Mythimna separata [8]
  mortality at 10 µg/mL: 0%
Plutella xylostella [9]
  mortality at 5 µg/mL: 100%
Plutella xylostella [10]
  mortality at 20 µg/mL: 100%

## CC(=O)OCc1cc(C(=O)Nc2c(C)cc(Cl)cc2C(=O)NC(C)(C)C)n(-c2ncccc2Cl)n1
Plutella xylostella [11]
  mortality at 0.25 µg/mL: 25%
Plutella xylostella [14]
  mortality at 0.125 µg/mL: 0%
Plutella xylostella [1]
  mortality at 10 µg/mL: 100%
Plutella xylostella [12]
  mortality at 0.5 µg/mL: 50%
Mythimna separata [2]
  mortality at 50 µg/mL: 100%
Plutella xylostella [3]
  mortality at 2.5 µg/mL: 95%
Plutella xylostella [4]
  mortality at 1 µg/mL: 70%
Mythimna separata [13]
  mortality at 5 µg/mL: 20%
Mythimna separata [5]
  mortality at 200 µg/mL: 100%
Mythimna separata [6]
  mortality at 100 µg/mL: 100%
Mythimna separata [7]
  mortality at 20 µg/mL: 100%
Mythimna separata [8]
  mortality at 10 µg/mL: 100%
Plutella xylostella [9]
  mortality at 5 µg/mL: 100%
Plutella xylostella [10]
  mortality at 20 µg/mL: 100%

## CNC(=O)c1cc(Cl)cc(C)c1NC(=O)c1cc(COC(C)=O)nn1-c1ncccc1Cl
Plutella xylostella [1]
  mortality at 10 µg/mL: 90%
Mythimna separata [2]
  mortality at 50 µg/mL: 100%
Plutella xylostella [3]
  mortality at 2.5 µg/mL: 45%
Plutella xylostella [4]
  mortality at 1 µg/mL: 0%
Mythimna separata [5]
  mortality at 200 µg/mL: 100%
Mythimna separata [6]
  mortality at 100 µg/mL: 100%
Mythimna separata [7]
  mortality at 20 µg/mL: 100%
Mythimna separata [8]
  mortality at 10 µg/mL: 0%
Plutella xylostella [9]
  mortality at 5 µg/mL: 70%
Plutella xylostella [10]
  mortality at 20 µg/mL: 100%

## CNC(=O)c1cc(C(=O)Nc2c(C)cc(Cl)cc2C(=O)NC2CC2)n(-c2ncccc2Cl)n1
Plutella xylostella [1]
  mortality at 10 µg/mL: 0%
Mythimna separata [2]
  mortality at 50 µg/mL: 100%
Mythimna separata [5]
  mortality at 200 µg/mL: 100%
Mythimna separata [6]
  mortality at 100 µg/mL: 100%
Mythimna separata [7]
  mortality at 20 µg/mL: 100%
Mythimna separata [8]
  mortality at 10 µg/mL: 20%
Plutella xylostella [10]
  mortality at 20 µg/mL: 50%

## CNC(=O)c1cc(C(=O)Nc2c(C)cc(Cl)cc2C(=O)NC(C)(C)C)n(-c2ncccc2Cl)n1
Plutella xylostella [11]
  mortality at 0.25 µg/mL: 30%
Plutella xylostella [14]
  mortality at 0.125 µg/mL: 0%
Plutella xylostella [1]
  mortality at 10 µg/mL: 100%
Plutella xylostella [12]
  mortality at 0.5 µg/mL: 85%
Mythimna separata [2]
  mortality at 50 µg/mL: 100%
Plutella xylostella [3]
  mortality at 2.5 µg/mL: 100%
Plutella xylostella [4]
  mortality at 1 µg/mL: 100%
Mythimna separata [13]
  mortality at 5 µg/mL: 40%
Mythimna separata [5]
  mortality at 200 µg/mL: 100%
Mythimna separata [6]
  mortality at 100 µg/mL: 100%
Mythimna separata [7]
  mortality at 20 µg/mL: 100%
Mythimna separata [8]
  mortality at 10 µg/mL: 100%
Plutella xylostella [9]
  mortality at 5 µg/mL: 100%
Plutella xylostella [10]
  mortality at 20 µg/mL: 100%

## CNC(=O)c1cc(Cl)cc(C)c1NC(=O)c1cc(Br)nn1-c1ncccc1Cl [CHLORANTRANILIPROLE]
Plutella xylostella [11]
  mortality at 0.25 µg/mL: 100%
Plutella xylostella [16]
  LC50: 3.8 µg/mL (≈ 7.87 µM)
Plutella xylostella [14]
  mortality at 0.125 µg/mL: 100%
Plutella xylostella [1]
  mortality at 10 µg/mL: 100%
Plutella xylostella [12]
  mortality at 0.5 µg/mL: 100%
Mythimna separata [2]
  mortality at 50 µg/mL: 100%
Plutella xylostella [3]
  mortality at 2.5 µg/mL: 100%
Plutella xylostella [4]
  mortality at 1 µg/mL: 100%
Mythimna separata [15]
  mortality at 2.5 µg/mL: 100%
Mythimna separata [13]
  mortality at 5 µg/mL: 100%
Mythimna separata [5]
  mortality at 200 µg/mL: 100%
Mythimna separata [6]
  mortality at 100 µg/mL: 100%
Mythimna separata [7]
  mortality at 20 µg/mL: 100%
Mythimna separata [8]
  mortality at 10 µg/mL: 100%
Plutella xylostella [9]
  mortality at 5 µg/mL: 100%
Plutella xylostella [10]
  mortality at 20 µg/mL: 100%
